Reference: ChEMBL document CHEMBL4431338, “Design, synthesis and biological evaluation of novel hamamelitannin analogues as potentiators for vancomycin in the treatment of biofilm related Staphylococcus aureus infections” (Bioorg Med Chem, 2016)

Columns and labels:
[1] = tested on: Staphylococcus aureus; experiment: Potentiation of vancomycin-mediated reduction in CFU per biofilm of Staphylococcus aureus Mu50 after 24 hrs; type: functional, organism-based; details: Mu50, 24 h
[2] = tested on: Staphylococcus aureus; experiment: Potentiation of vancomycin-mediated reduction in CFU per biofilm of Staphylococcus aureus Mu50 preincubated for 20 hrs followed by vancomycin addition measured after 24 hrs; type: functional, organism-based
Method in brief: (§1)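 Inoculum: overnight MH culture resuspended in 2× MH at OD590 0.2. Analogue present during 4 h adhesion at 37 °C, then after a saline wash for 20 h more at 37 °C. Biofilms then rinsed and exposed to vancomycin (20 μg/ml) alone in saline for 24 h at 37 °C. Line 5 uses analogue at 100 μM; line 4 uses lower concentrations, with EC50 as the level doubling vancomycin killing. CFU/biofilm counted by plating after vortex/sonication, as % reduction vs untreated control. n ≥ 9.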

[3] = tested on: Staphylococcus aureus; experiment: Potentiation of vancomycin-mediated reduction in CFU per biofilm of Staphylococcus aureus Mu50 preincubated with compound at 100 uM for 20 hrs followed by vancomycin addition measured after 24 hrs (reference value: 30 +/- 14%); type: functional; parameters: scale not given: the % may be the effect or the level left; method in brief: as §1
[4] = tested on: Staphylococcus aureus; experiment: Potentiation of vancomycin-mediated reduction in CFU per biofilm of Staphylococcus aureus Mu50 at 100 uM after 24 hrs (reference value: 30 +/- 14%); type: functional; parameters: scale not given: the % may be the effect or the level left
[5] = tested on: Staphylococcus aureus; experiment: Growth inhibition of Staphylococcus aureus Mu50 after 20 hrs by broth microdilution method; type: organism-based; details: in vitro
Method in brief: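 S. aureus Mu50 grown in Mueller–Hinton broth at 37 °C, aerobic; MICs determined in triplicate in flat-bottom 96-well microtiter plates following an earlier published method.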

EC50 [1]	EC50 [2]	SMILES	Activity [3]	Activity [4]	MIC [5]
		O=C(NC[C@]1(O)CO[C@H](CNS(=O)(=O)C(F)(F)F)[C@H]1O)c1ccccc1	71%	57%	> 500 µM
> 250 µM	224 µM	O=C(NC[C@@H]1OC[C@@](O)(CNC(=O)c2ccccc2)[C@@H]1O)c1ccccc1	48%	44%	> 500 µM
		O=C(NC[C@]1(O)CO[C@H](CNS(=O)(=O)c2ccc(-c3ccccc3)cc2)[C@H]1O)c1ccccc1	84%	83%	> 500 µM
		O=C(NC[C@]1(O)CO[C@H](Cn2cc(-c3ccccc3)nn2)[C@H]1O)c1ccccc1	46%	66%	> 500 µM
		O=C(NC[C@]1(O)CO[C@H](CNC(=S)Nc2ccccc2)[C@H]1O)c1ccccc1	80%	73%	> 500 µM
124 µM	97 µM	O=C(NC[C@H]1OC[C@@](O)(CNC(=O)c2ccccc2)[C@@H]1O)c1ccccc1	66%	65%	> 500 µM
		CS(=O)(=O)NC[C@H]1OC[C@@](O)(CNC(=O)c2ccccc2)[C@@H]1O	69%	62%	> 500 µM
56.7 µM	26.4 µM	O=C(NC[C@]1(O)CO[C@H](CNC(=O)c2ccccc2OC(F)(F)F)[C@H]1O)c1ccccc1	78%	69%	> 500 µM
45.1 µM	41.2 µM	O=C(NC[C@]1(O)CO[C@H](CNCc2ccccc2)[C@H]1O)c1ccccc1	81%	78%	> 500 µM
24.3 µM	8.5 µM	CN(C[C@H]1OC[C@@](O)(CNC(=O)c2ccccc2)[C@@H]1O)C(=O)c1ccccc1	94%	90%	> 500 µM
25.7 µM	31 µM	O=C(NC[C@]1(O)CO[C@H](CNC(=O)c2ccccc2OC(F)F)[C@H]1O)c1ccccc1	81%	78%	> 500 µM
20.4 µM	1.9 µM	O=C(NC[C@]1(O)CO[C@H](CNC(=O)c2ccccc2I)[C@H]1O)c1ccccc1	96%	84%	> 500 µM
		CC(C)S(=O)(=O)NC[C@H]1OC[C@@](O)(CNC(=O)c2ccccc2)[C@@H]1O	72%	67%	> 500 µM
		Cc1ccc(S(=O)(=O)NC[C@H]2OC[C@@](O)(CNC(=O)c3ccccc3)[C@@H]2O)cc1	83%	74%	> 500 µM
60.2 µM	57.7 µM	O=C(NC[C@]1(O)CO[C@H](CN2Cc3ccccc3C2=O)[C@H]1O)c1ccccc1	75%	70%	> 500 µM
		CCS(=O)(=O)NC[C@H]1OC[C@@](O)(CNC(=O)c2ccccc2)[C@@H]1O	49%	47%	> 500 µM
		O=C(NC[C@]1(O)CO[C@H](Cn2nncc2-c2ccccc2)[C@H]1O)c1ccccc1	53%	26%	> 500 µM
		O=C(NC[C@]1(O)CO[C@H](CNS(=O)(=O)c2ccccc2)[C@H]1O)c1ccccc1	78%	69%	> 500 µM
		O=C(NC[C@H]1OC[C@@](O)(CNC(=O)c2ccccc2)[C@@H]1O)Nc1ccccc1	76%	81%	> 500 µM
		O=C(NC[C@]1(O)CO[C@H](CNS(=O)(=O)c2ccccc2Cl)[C@H]1O)c1ccccc1	65%	73%	> 500 µM
27.8 µM	23.5 µM	O=C(NC[C@]1(O)CO[C@H](CNS(=O)(=O)c2ccc(Cl)cc2)[C@H]1O)c1ccccc1	86%	85%	> 500 µM
19.7 µM	9.8 µM	O=C(NC[C@]1(O)CO[C@H](CNC(=O)c2ccccc2Br)[C@H]1O)c1ccccc1	96%	82%	> 500 µM

SMILES	EC50 [1]	EC50 [2]	Activity [3]	Activity [4]	MIC [5]
O=C(NC[C@]1(O)CO[C@H](CNC(=O)c2ccccc2Cl)[C@H]1O)c1ccccc1	0.389 µM	0.389 µM			
O=C(OC[C@H]1OC(O)[C@@](O)(COC(=O)c2cc(O)c(O)c(O)c2)[C@@H]1O)c1cc(O)c(O)c(O)c1 (stereo partly drawn) [HAMAMELITANNIN]	165 µM	146 µM	57%	57%	> 500 µM
